Laboratory results taken from ChEMBL document CHEMBL2177085 (J Med Chem, 2012).

Key:
[1] = test system: HT-29; test: Induction of apoptosis in human HT-29 assessed as accumulation at subG1 phase at 1.18 uM incubated for 7 days by flow cytometry (reference value: 3.4 +/- 0.9%); format: functional
Procedure, shortened: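 HT-29 cells, 1.5 × 10⁵ per well, plated overnight, then exposed for 7 days to irinotecan at 1.18 μM, alone or with 7.9 μM test compound. Cells were trypsinized and stained for 1 h at 4 °C in PI buffer (sodium citrate, Triton X-100, PI). Sub-G1 fraction measured by flow cytometry (Nicoletti method). Drug-free control used as baseline. Triplicate.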

[2] = Inhibition of angiogenesis in chick embryo model assessed as reduction in vessel growth at 26 nM incubated for 24 hrs; format: functional, Gallus gallus
Procedure, shortened: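 White leghorn eggs incubated at 37.5 °C, 62% humidity. At 70 h, albumen removed and shell windowed. From 75 h, 15 agarose pellets (from a 26 mM DMSO stock in 2% agarose; final concentration 26 nM) placed on the area vasculosa.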

[3] = test system: HT-29; test: Cytotoxic activity against human HT-29 cells assessed as cell viability at 2.6 uM incubated for 3 days by MTT assay; format: functional; conditions: HT-29, 72 h, read-out: Activity
Procedure, shortened: (§1)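 MTT viability: exponentially growing cells, 10 000 viable cells/well in RPMI plated overnight, then exposed to test compounds for 3 days (HT-29, Molm-14) or 5 days (Mkn-45) at 37 °C, 5% CO2. MTT added for 4 h, then SDS/HCl solubilization overnight and absorbance read at 562 nm. Viability is expressed relative to untreated cells (100%). Triplicate.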

[4] = test system: MKN-45; test: Cytotoxic activity against human MKN45 cells assessed as cell viability at 0.5 uM incubated for 5 days by MTT assay; format: functional; conditions: MKN-45, 120 h, read-out: Activity; procedure, shortened: as §1
[5] = test system: MKN-45; test: Induction of apoptosis in human MKN45 assessed as accumulation at subG1 phase at 5 uM incubated for 7 days by flow cytometry (reference value: 10.9 +/- 3.2%); format: functional
[6] = test system: HT-29; test: Cytotoxic activity against human HT-29 cells assessed as cell viability at 26 uM incubated for 3 days by MTT assay; format: functional; conditions: HT-29, 72 h, read-out: Activity; procedure, shortened: as §1
[7] = test system: MKN-45; test: Cytotoxic activity against human MKN45 cells assessed as cell viability at 10 uM incubated for 5 days by MTT assay; format: functional; conditions: MKN-45, 120 h, read-out: Activity; procedure, shortened: as §1
[8] = test system: MKN-45; test: Cytotoxic activity against human MKN45 cells assessed as cell viability at 20 uM incubated for 5 days by MTT assay; format: functional; conditions: MKN-45, 120 h, read-out: Activity; procedure, shortened: as §1
[9] = test system: HT-29; test: Cytotoxic activity against human HT-29 cells assessed as cell viability at 52 uM incubated for 3 days by MTT assay; format: functional; conditions: HT-29, 72 h, read-out: Activity; procedure, shortened: as §1
[10] = test system: MKN-45; test: Induction of apoptosis in human MKN45 assessed as accumulation at subG1 phase at 10 uM incubated for 7 days by flow cytometry (reference value: 10.9 +/- 3.2%); format: functional
[11] = test system: MKN-45; test: Induction of apoptosis in human MKN45 assessed as accumulation at subG1 phase at 15 uM incubated for 7 days by flow cytometry (reference value: 10.9 +/- 3.2%); format: functional
[12] = test system: MKN-45; test: Cytotoxic activity against human MKN45 cells assessed as cell viability at 5 uM incubated for 5 days by MTT assay; format: functional; conditions: MKN-45, 120 h, read-out: Activity; procedure, shortened: as §1
[13] = test system: MKN-45; test: Cytotoxic activity against human MKN45 cells assessed as cell viability at 50 uM incubated for 5 days by MTT assay; format: functional; conditions: MKN-45, 120 h, read-out: Activity; procedure, shortened: as §1
[14] = test system: MKN-45; test: Cytotoxic activity against human MKN45 cells assessed as cell viability at 1 uM incubated for 5 days by MTT assay; format: functional; conditions: MKN-45, 120 h, read-out: Activity; procedure, shortened: as §1
[15] = test system: MKN-45; test: Induction of apoptosis in human MKN45 assessed as accumulation at subG1 phase at 20 uM incubated for 7 days by flow cytometry (reference value: 10.9 +/- 3.2%); format: functional
[16] = test system: HT-29; test: Cytotoxic activity against human HT-29 cells assessed as cell viability at 7.9 uM incubated for 3 days by MTT assay; format: functional; conditions: HT-29, 72 h, read-out: Activity
Procedure, shortened: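 HT-29 cells in exponential growth were seeded at 10 000 viable cells per well in RPMI and left overnight. They were then exposed to compound for 3 days at 37 °C under 5% CO₂. MTT was added for 4 h, followed by overnight solubilisation in 10% SDS/0.01 M HCl and absorbance at 562 nm. Viability is expressed as % of untreated cells (100%), in triplicate.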

[17] = test system: MKN-45; test: Induction of apoptosis in human MKN45 assessed as accumulation at subG1 phase at 1 uM incubated for 7 days by flow cytometry (reference value: 10.9 +/- 3.2%); format: functional

SMILES | Activity [1] [%] | inhibition (INH) [2] [%] | viability at 2.6 µM [3] [%] | viability at 0.5 µM [4] [%] | Activity [5] [%] | viability at 26 µM [6] [%] | viability at 10 µM [7] [%] | viability at 20 µM [8] [%] | viability at 52 µM [9] [%] | Activity [10] [%] | Activity [11] [%] | viability at 5 µM [12] [%] | viability at 50 µM [13] [%] | viability at 1 µM [14] [%] | Activity [15] [%] | viability at 7.9 µM [16] [%] | Activity [17] [%]
CCc1c2c(nc3ccc(OC(=O)N4CCC(N5CCCCC5)CC4)cc13)-c1cc3c(c(=O)n1C2)COC(=O)[C@]3(O)CC [IRINOTECAN] | 18.3 | – | – | – | – | – | – | – | – | – | – | – | – | – | – | – | –
COc1ccccc1C1=C(c2c[nH]c3ncccc23)C(=O)NC1=O | – | 30 | – | – | – | – | – | – | – | – | – | – | – | – | – | – | –
COc1cc(OC)cc(C2=C(c3c[nH]c4ncccc34)C(=O)NC2=O)c1 | – | 25 | 54.3 | 118 | 24.8 | 43 | 57 | 62.1 | 40.5 | 31.8 | 45.8 | 60.4 | 59.4 | 118 | 55.7 | 49.2 | 12.7
